We go through 41 compounds from ChEMBL document CHEMBL3632544, “Acyl dihydropyrazolo[1,5-a]pyrimidinones as metabotropic glutamate receptor 5 positive allosteric modulators” (Bioorg Med Chem Lett, 2015).

For data set [1], the target named is T1, Metabotropic glutamate receptor 5 (Homo sapiens, UniProt P41594). Kind of data set: Positive allosteric modulation of human mGlu5 expressed in HEK293 cells assessed as calcium mobilization relative to glutamate. The data set is classed as functional, cell-based. Put shortly:
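Calcium mobilization in HEK293 cells expressing human mGlu5, reported as EC50 and % Glu Max. Mean±SEM of three or more independent determinations, each run in triplicate.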
Background: Calcium flux is commonly read through the fluorescence of an indicator in the cells.
Target sequence in this assay (P41594 21-1212 limits assumed): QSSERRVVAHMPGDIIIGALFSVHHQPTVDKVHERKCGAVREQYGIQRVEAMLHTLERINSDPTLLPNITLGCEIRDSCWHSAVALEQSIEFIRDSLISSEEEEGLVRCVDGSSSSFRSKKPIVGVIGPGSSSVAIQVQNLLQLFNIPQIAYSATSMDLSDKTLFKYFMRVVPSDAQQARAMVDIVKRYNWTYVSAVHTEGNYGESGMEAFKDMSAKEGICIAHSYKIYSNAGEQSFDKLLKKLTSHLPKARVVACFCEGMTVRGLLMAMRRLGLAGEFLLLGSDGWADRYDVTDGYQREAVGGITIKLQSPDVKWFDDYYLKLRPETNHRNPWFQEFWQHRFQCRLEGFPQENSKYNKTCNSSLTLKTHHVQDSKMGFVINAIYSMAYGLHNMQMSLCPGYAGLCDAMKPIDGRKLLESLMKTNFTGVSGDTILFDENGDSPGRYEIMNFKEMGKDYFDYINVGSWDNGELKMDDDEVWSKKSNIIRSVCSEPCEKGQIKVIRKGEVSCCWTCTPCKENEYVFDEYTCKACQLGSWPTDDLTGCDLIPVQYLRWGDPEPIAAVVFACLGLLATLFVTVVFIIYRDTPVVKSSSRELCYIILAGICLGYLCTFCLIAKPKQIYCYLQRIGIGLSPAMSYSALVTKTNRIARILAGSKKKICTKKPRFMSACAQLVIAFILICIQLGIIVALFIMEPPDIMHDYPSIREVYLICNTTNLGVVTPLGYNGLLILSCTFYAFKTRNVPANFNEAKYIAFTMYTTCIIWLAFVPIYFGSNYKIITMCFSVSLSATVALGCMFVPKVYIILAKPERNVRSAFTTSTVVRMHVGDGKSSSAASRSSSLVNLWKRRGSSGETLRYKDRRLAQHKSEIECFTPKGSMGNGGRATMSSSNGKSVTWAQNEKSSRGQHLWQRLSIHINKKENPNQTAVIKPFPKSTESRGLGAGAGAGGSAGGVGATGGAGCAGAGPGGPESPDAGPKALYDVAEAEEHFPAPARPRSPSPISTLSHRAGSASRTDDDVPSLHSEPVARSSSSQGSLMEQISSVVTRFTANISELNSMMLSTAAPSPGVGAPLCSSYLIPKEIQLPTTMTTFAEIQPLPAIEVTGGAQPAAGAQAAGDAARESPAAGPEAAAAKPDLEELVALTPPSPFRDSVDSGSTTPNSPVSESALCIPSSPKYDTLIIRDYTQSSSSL

Data set [2] has as its target T1, Metabotropic glutamate receptor 5. Kind of data set: Positive allosteric modulation of human mGlu5 expressed in HEK293 cells assessed as calcium mobilization. The format is functional, cell-based. The method in brief:
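Calcium mobilization read-out in HEK293 cells stably expressing human mGlu5; PAM EC50 and efficacy as % of maximal glutamate response. Mean±SEM of three or more independent determinations, each in triplicate.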
Target sequence in this assay (P41594 whole entry): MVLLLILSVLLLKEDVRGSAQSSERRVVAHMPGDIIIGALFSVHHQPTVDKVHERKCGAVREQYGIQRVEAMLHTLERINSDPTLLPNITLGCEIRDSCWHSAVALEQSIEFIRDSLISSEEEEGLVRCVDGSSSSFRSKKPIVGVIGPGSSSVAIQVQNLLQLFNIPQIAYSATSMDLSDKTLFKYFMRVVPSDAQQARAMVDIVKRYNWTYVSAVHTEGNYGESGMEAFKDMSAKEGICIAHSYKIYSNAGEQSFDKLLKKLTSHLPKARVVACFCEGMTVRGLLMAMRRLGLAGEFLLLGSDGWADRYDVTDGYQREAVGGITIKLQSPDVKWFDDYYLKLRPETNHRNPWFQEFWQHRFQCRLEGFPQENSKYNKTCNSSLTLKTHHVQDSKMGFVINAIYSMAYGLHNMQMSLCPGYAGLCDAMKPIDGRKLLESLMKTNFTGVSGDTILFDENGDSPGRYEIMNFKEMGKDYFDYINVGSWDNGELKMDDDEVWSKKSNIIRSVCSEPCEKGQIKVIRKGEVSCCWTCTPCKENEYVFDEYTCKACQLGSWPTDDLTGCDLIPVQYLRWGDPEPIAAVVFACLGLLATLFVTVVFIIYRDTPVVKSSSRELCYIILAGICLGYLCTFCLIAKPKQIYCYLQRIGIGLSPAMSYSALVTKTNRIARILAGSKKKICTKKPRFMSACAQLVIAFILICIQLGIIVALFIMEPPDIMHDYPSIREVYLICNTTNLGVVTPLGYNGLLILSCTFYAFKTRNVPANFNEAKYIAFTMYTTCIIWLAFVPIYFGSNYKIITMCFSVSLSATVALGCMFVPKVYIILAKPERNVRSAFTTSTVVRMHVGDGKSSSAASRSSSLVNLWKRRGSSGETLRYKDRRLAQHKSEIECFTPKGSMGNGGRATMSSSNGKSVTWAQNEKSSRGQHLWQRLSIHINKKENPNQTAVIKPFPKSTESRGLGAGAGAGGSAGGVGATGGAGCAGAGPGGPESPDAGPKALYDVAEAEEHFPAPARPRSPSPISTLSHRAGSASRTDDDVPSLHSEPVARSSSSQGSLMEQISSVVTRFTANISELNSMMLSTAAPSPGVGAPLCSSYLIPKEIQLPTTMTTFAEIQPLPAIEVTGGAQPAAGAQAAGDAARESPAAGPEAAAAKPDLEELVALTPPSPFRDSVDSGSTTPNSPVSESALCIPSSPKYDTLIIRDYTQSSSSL

The test system of data set [3] is Plasma. Nature of the data set: Stability in rat plasma after 4 hrs. The format is ADME, cell-free. Put shortly:
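Compound incubated in rat plasma at 37 °C for 4 h; stability assessed.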

Data set [4] concerns Plasma. Kind of data set: Fraction unbound in human plasma. The format is ADME, cell-free. The method in brief:
(§1)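 Plasma protein binding measured in human and rat plasma; readout is fraction unbound.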

Data set [5] in a line: Stability in simulated gastric fluid for 1 hr. The data set is classed as physicochemical. The following applies: simulated gi fluid. Put shortly: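 Incubation in simulated gastric fluid at 37 °C for 1 h; decomposition of the external amide assessed.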
The nature of data set [6]: Stability in beta cyclodextrin at pH 6 upto 5 days. The data set is classed as physicochemical. The settings on record: buffer, pH 6, 120 h. Put shortly:
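Stability of the compound formulated at 4 mg/mL in 20% β-cyclodextrin vehicle, pH 6, monitored for up to five days; percent decomposition of the amide determined.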

The test system of data set [7] is Plasma. Nature of the data set: Fraction unbound in rat plasma. The data set is classed as ADME, cell-free. Put shortly: as §1
Data set [8] can be described thus: Plasma clearance in Sprague-Dawley rat at 0.2 mg/kg, iv. The format is ADME, organism-based.

SMILES strings stand for the structures.

With `O=C(c1nccs1)N1CCCn2nc(COc3ccccc3)cc21`, the %max in data set [1] worked out at 24%. For the same compound, the EC50 in data set [2] (read-out: EC50) was determined as 0.257 µM.
Taken in the same sequence, the figures for `CC(C)(C)C(=O)N1CCCn2nc(COc3ccccc3)cc21` were 64% and 0.882 µM.
In the case of `CC(=O)N1CCCc2nc(COc3ccccc3)sc21`, in data set [2] (read-out: EC50), the EC50 was 0.888 µM.
`CC(=O)N1CCCn2nc(C[S+]([O-])c3ccccc3)cc21` (stereo not drawn): the %max in data set [1] is less than 15%. Also, the EC50 entry in data set [2] (hek293) is “Not Active”; in data set [2] (read-out: pEC50 (converted)), greater than 31.6 µM.
As to `O=C(c1ccccc1)N1CCCn2nc(COc3ccccc3)cc21`, the %max in data set [1] was found to be 63%. The EC50 in data set [2] (read-out: EC50) was found to be 0.61 µM.
The corresponding values for `CC(=O)N1CCCn2nc(COc3cc(F)cc(C#N)c3)cc21` are 39% and greater than 10 µM.
The corresponding values for `CC(=O)N1CCCn2nc(CNc3ccccc3)cc21` are 20% and greater than 10 µM.
For the compound `CC(=O)N1CCCc2nc(COc3ccccc3)oc21`, the EC50 in data set [2] (read-out: EC50) was 1.34 µM. Besides, the Stability entry in the data set with Plasma [3] is given as “Unstable”.
On to `O=C(C1CCCC1)N1CCCn2nc(COc3ccccc3)cc21`, for which the %max in data set [1] was determined as 41%. Further, the EC50 in data set [2] (read-out: EC50) turned out to be 1.75 µM.
Taken in the same sequence, the figures for `O=C(c1cccc(F)c1)N1CCCn2nc(COc3ccccc3)cc21` were 61% and 0.591 µM.
`O=C(Cc1ccccc1)N1CCCn2nc(COc3ccccc3)cc21`: the %max in data set [1] came out at 72%. Further, the results for the EC50 in data set [2] (read-out: EC50) and in data set [2] (read-out: pEC50 (converted)) were 0.378 µM and 0.372 µM, respectively.
On to `CC(=O)N1c2cc(COc3ccccc3)nn2CCC1c1ccccc1` (stereo not drawn), for which, in data set [1], the %max amounted to 38%. The EC50 in data set [2] (read-out: EC50) came to 5.37 µM.
For `CC(=O)N1CCCn2nc(CS(=O)(=O)c3ccccc3)cc21`, the %max in data set [1] is less than 15%. Further, the EC50 result in data set [2] (hek293) was “Not Active”; in data set [2] (read-out: pEC50 (converted)), greater than 31.6 µM.
Take `CC(C)C(=O)N1CCCn2nc(COc3ccccc3)cc21`: the %max in data set [1] was 59%. The EC50 in data set [2] (read-out: EC50) is 1.71 µM.
As usually defined, the clearance is a measure of how efficiently the substance is removed, as volume per time. A low value points to inefficient removal. Take `CC(=O)N1CCCn2nc(COc3ccccc3F)cc21`: the %max in data set [1] turned out to be 60%. Besides, the Fu is 0.17 in the data set on Plasma [4] and 0.24 in the data set on Plasma [7]. Further, the Stability result (in data set [5]; in data set [6]; in the data set on Plasma [3]) was “Stable” in each case. Besides, the EC50 in data set [2] (read-out: EC50) was 2.37 µM. This compound also yielded a clearance in data set [8] of 103 mL/min/kg.
For the compound `O=C(C1CC1)N1CCCn2nc(COc3ccccc3)cc21`, the %max in data set [1] worked out at 61%. Also, the EC50 was 0.559 µM in data set [2] (read-out: EC50) and 0.525 µM in data set [2] (read-out: pEC50 (converted)).
For the compound `O=C(c1ccccn1)N1CCCn2nc(COc3ccccc3)cc21`, the %max in data set [1] was 44%. For the same compound, in data set [2] (read-out: EC50), the EC50 is greater than 10 µM.
Regarding `CC(=O)N1CCCn2nc(COc3cccc(F)c3)cc21`, in data set [1], the %max came out at 58%. The EC50 in data set [2] (read-out: EC50) was 0.266 µM; in data set [2] (read-out: pEC50 (converted)), 0.24 µM.
Turning to `O=C(c1ccc(Cl)cc1)N1CCCn2nc(COc3ccccc3)cc21`, the %max in data set [1] amounted to 68%. Besides, in data set [2] (read-out: EC50), the EC50 was found to be 0.39 µM.
As to `O=C(c1ccco1)N1CCCn2nc(COc3ccccc3)cc21`, the %max in data set [1] was less than 15%. The EC50 entry is “Not Active” in data set [2] (hek293) and greater than 31.6 µM in data set [2] (read-out: pEC50 (converted)).
Turning to `O=C(c1ccccc1F)N1CCCn2nc(COc3ccccc3)cc21`, the %max in data set [1] amounted to 62%. Moreover, the EC50 in data set [2] (read-out: EC50) was 1.13 µM.
`CC(=O)N1CCCc2nc(COc3ccccc3)cn21`: in data set [2] (read-out: EC50), the EC50 worked out at 0.78 µM. Also, in the data set with Plasma [3], the Stability result is “Unstable”.
For the compound `CC(=O)N1CCCn2nc(CN3CCCc4ccccc43)cc21`, in data set [1], the %max came to 48%. Besides, in data set [2] (read-out: EC50), the EC50 was greater than 10 µM.
Taken in the same sequence, the figures for `CCC(=O)N1CCCn2nc(COc3ccccc3)cc21` were 48% and 0.332 µM.
Consider `CC(=O)N1CCCn2nc(COc3cccnc3)cc21`, for which the %max in data set [1] was less than 15%. Also, the figures for the EC50 result in data set [2] (hek293) and in data set [2] (read-out: pEC50 (converted)) were “Not Active” and greater than 31.6 µM, respectively.
On to `O=C(C1CCC1)N1CCCn2nc(COc3ccccc3)cc21`, for which the %max in data set [1] was 41%. Further, in data set [2] (read-out: EC50), the EC50 was 1.22 µM.
The corresponding values for `CC(=O)N1c2cc(COc3ccccc3)nn2CCC1C` (stereo not drawn) are 67% and 0.794 µM.
On to `CC(=O)N1CCCn2nc(CN(C)c3ccccc3)cc21`, for which the %max in data set [1] is 74%. Moreover, the results for the Fu in the data set with Plasma [4] and in the data set on Plasma [7] were 0.46 and 0.35, respectively. For the same compound, the EC50 in data set [2] (read-out: EC50) came out at 0.7 µM.
For the compound `CC(=O)N1CCCn2nc(COc3ccncc3)cc21`, the %max in data set [1] is less than 15%. Moreover, the figures for the EC50 entry in data set [2] (hek293) and in data set [2] (read-out: pEC50 (converted)) were “Not Active” and greater than 31.6 µM, respectively.
`CC(=O)N1CCCn2nc(CSc3ccccc3)cc21`: the %max in data set [1] came to 39%. The EC50 in data set [2] (read-out: EC50) was 3.9 µM.
Taken in the same sequence, the figures for `O=C(c1ccno1)N1CCCn2nc(COc3ccccc3)cc21` were 22% and 2.78 µM.
As to `CC(=O)N1CCCn2nc(CN3CCOc4ccccc43)cc21`, the %max in data set [1] worked out at 67%. Also, the Fu in the data set with Plasma [4] was found to be 0.35; with Plasma [7], 0.43. In addition, the EC50 in data set [2] (read-out: EC50) was 0.725 µM.
Regarding `CC(=O)N1CCCn2nc(COc3ccccc3)c(F)c21`, in data set [2] (read-out: EC50), the EC50 was found to be 3.24 µM.
As to `CC(=O)N1CCCn2cc(COc3ccccc3)nc21`, the EC50 result in data set [2] (hek293) was “Not Active”.
As to `CC(=O)N1CCCn2nc(COc3ccccc3)nc21`, the EC50 in data set [2] (read-out: EC50) was determined as 3.4 µM.
As for `O=C(c1ccncc1)N1CCCn2nc(COc3ccccc3)cc21`, the %max in data set [1] amounted to 51%. In addition, in data set [2] (read-out: EC50), the EC50 is greater than 10 µM.
For the compound `CC(=O)N1CCCn2nc(CN3CCc4ccccc43)cc21`, the %max in data set [1] was less than 15%. The results for the EC50 entry in data set [2] (hek293) and in data set [2] (read-out: pEC50 (converted)) were “Not Active” and greater than 31.6 µM, respectively.
Turning to `CC(=O)N1CCCn2nc(CN(C)C3C4CC3C4)cc21` (stereo not drawn), in data set [1], the %max is less than 15%. Further, the EC50 result is “Not Active” in data set [2] (hek293) and greater than 31.6 µM in data set [2] (read-out: pEC50 (converted)).
Consider `CC(=O)N1CCCn2nc(COc3cc(F)cc(F)c3)cc21`, for which, in data set [1], the %max was determined as 63%. Further, the EC50 in data set [2] (read-out: EC50) is 1.27 µM.
As for `O=C(c1ccc(F)cc1)N1CCCn2nc(COc3ccccc3)cc21`, the %max in data set [1] turned out to be 63%. For the same compound, the EC50 in data set [2] (read-out: EC50) is 0.596 µM.
Regarding `CC(=O)N1CCCn2nc(COc3ccc(F)cc3)cc21`, in data set [1], the %max is 56%. In addition, the EC50 in data set [2] (read-out: EC50) is greater than 10 µM.
